# Data reported in PubChem BioAssay.
# The other results are listed elsewhere or left out. The source made the active and inactive calls. Cut-off read from the data, not from the text of the source, unless noted: active = inhibition above about 40%; inactive = the rest.
# Experiments:
# [1] = inhibitors of PAF-induced NF-kB signaling, retest, confirmation, cell-based, GFP fluorescence, single concentration (AID 602472); conditions: KKLEB CF airway cells, overnight, at 5 µM, stronger effect = higher value;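 note: stimulus PAF is a Pseudomonas aeruginosa filtrate and not platelet activating factor; plate controls were DMSO wells with stimulus for no effect and unstimulated DMSO wells for full effect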
# In short: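 Material: KKLEB immortalized cystic fibrosis airway epithelial cells with NFkB-GFP reporter; buffer or medium: 2% FBS cell medium, serum-free stimulus medium; also added: PAF stimulation; dosing: 5 µM single dose; times: 2 h compound pretreatment at 37 °C, overnight PAF exposure; detection: GFP fluorescence of NFkB reporter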
# [2] = inhibitors of PAF-induced NFkB signaling in CF airway cells, dose response, cell-based, uHTS hits, panel, cytotoxicity readout (AID 624344); conditions: CF bronchial epithelial cells, PAF-induced NFkB reporter inhibition, with PAF, run 1; at 79 µM (top of the series) unless noted
# [3] = as above; conditions: CF bronchial epithelial cells, PAF-induced NFkB reporter inhibition, with PAF, run 2; at 79 µM (top of the series) unless noted
# [4] = HIF-2a reporter inhibitor retest, confirmation, luminescence, 786-0 RCC cells (AID 651580;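 active = mean inhibition across four replicates of at least 40 percent at the single tested concentration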); conditions: HIF-2a luciferase reporter luminescence, overnight, at 18.8 µM, stronger effect = higher value
# [5] = HIF-1a luciferase reporter signal reduction – MiaPaCa-2 cells, single concentration, counter-screen for HIF-2a inhibitor project, confirmation (AID 651589;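 active = mean inhibition of the reporter signal across four replicates at the single tested dose of 50% or more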); conditions: MiaPaCa-2 HIF-1a luciferase reporter, desferoxamine, overnight; at 18.8 µM; stronger effect = higher value
compound,measurement,setting,value
CC(C)C[C@H]1CNC(=S)N1C[C@H]1CCCN1C[C@H](Cc1ccc(O)cc1)N1C[C@H](Cc2ccc(O)cc2)N(CC2CCCCC2)C1=S,inhibition,[1],56.7% (active)
same,inhibition,[2],104%
same,inhibition,[3],111%
CCOC(=O)C(C(=O)c1ccccc1)C(c1ccccc1)c1nccc2ccccc12 (stereo unspecified),inhibition,[1],14.4% (inactive)
NC(=O)c1sc2nc3c(c(-c4ccccc4)c2c1N)CCC3,inhibition,[1],93.2% (active)
same,inhibition,[2],114%
same,inhibition,[3],104%
Clc1ccc2c(c1)C1=C(C(c3ccncc3)O2)C(c2ccc(Br)cc2)n2ncnc2N1 (stereo unspecified),inhibition,[1],50% (active)
Cc1ccc(CCC(=O)Nc2ncc(Cc3cc(Cl)ccc3Cl)s2)o1,inhibition,[1],83.8% (active)
same,inhibition,[2],101%
same,inhibition,[3],101%
COc1ccc(NC(=O)c2cc(-c3cc(OC)c(OC)c(OC)c3)nc3ccccc23)c(OC)c1,inhibition,[1],24.8% (inactive)
CC1(C)O[C@@H]2CC3C4C[C@H](F)C5=CC(=O)C=CC5(C)C4C(O)CC3(C)[C@]2(C(=O)CO)O1 (stereo partly specified),inhibition,[1],27.4% (inactive)
c1nnc2c3c4c(sc3ncn12)CCC4,inhibition,[1],22.1% (inactive)
C=CCSc1nsc(NC(=O)Nc2cccc(C(C)=O)c2)n1,inhibition,[1],98.3% (active)
same,inhibition,[2],109%
same,inhibition,[3],101%
COC(=O)c1ccc(NC(=O)c2ccccc2NS(=O)(=O)c2ccccc2)cc1,inhibition,[1],69.8% (active)
same,inhibition,[2],118%
same,inhibition,[3],105%
Cc1cccc2sc(N(CCCN(C)C)C(=O)CCS(=O)(=O)c3ccccc3)nc12,inhibition,[1],84.3% (active)
same,inhibition,[4],22.5% (inactive)
same,inhibition,[5],98.9% (active)
same,inhibition,[2],98.4%
same,inhibition,[3],102%
CCSc1nsc(NC(=O)Nc2cccc(C(C)=O)c2)n1,inhibition,[1],98.9% (active)
same,inhibition,[2],117%
same,inhibition,[3],97%
CCCc1nc2c(c(=O)c3ccccc3n2C)c(=O)n1C1CCCCCC1,inhibition,[1],46.9% (active)
O=C(NNc1ccccc1Cl)C(O)(c1cccc(C(F)(F)F)c1)c1cccc(C(F)(F)F)c1,inhibition,[1],63% (active)
same,inhibition,[2],115%
same,inhibition,[3],105%
C=CCc1cc(S(=O)(=O)c2ccc(O)c(CC=C)c2)ccc1O,inhibition,[1],48.8% (active)
same,inhibition,[2],111%
same,inhibition,[3],99.2%
O=C1Nc2ccccc2/C1=C/c1ccnc2ccccc12,inhibition,[1],55% (active)
same,inhibition,[2],106%
same,inhibition,[3],111%
C#CCN(C[C@@H]1[C@@H](OC(=O)NC2CC2)[C@@H](OC(=O)NC2CC2)Cn2c(=O)ccc(=O)n21)S(=O)(=O)c1ccc(C)cc1,inhibition,[1],61.6% (active)
same,inhibition,[2],102%
same,inhibition,[3],111%
COc1ccc(CNC(=O)C(c2ccc(O)cc2)N(Cc2ccco2)C(=O)c2snc(C(N)=O)c2N)cc1 (stereo unspecified),inhibition,[1],49.2% (active)
same,inhibition,[2],114%
same,inhibition,[3],104%
COc1ccc(CNC(=O)/C(C#N)=C/c2cccc(OC)c2OC)cc1,inhibition,[1],34.1% (inactive)
Cc1c(C)c2ccc(OCC(=O)N3CCN(c4cccc(Cl)c4)CC3)cc2oc1=O,inhibition,[1],10.3% (inactive)
COc1cc(C2c3cc4c(cc3C(O)C3COC(=O)C23)OCO4)cc(OC)c1OC (stereo unspecified),inhibition,[1],83.3% (active)
same,inhibition,[2],-0.395%
same,inhibition,[3],37.3%
O=C(CSc1nc(C2CC2)nc2ccccc12)Nc1cccc(O)c1,inhibition,[1],50.6% (active)
same,inhibition,[2],90.6%
same,inhibition,[3],79.8%
O=[N+]([O-])c1ccc(Oc2ccc(F)cc2Br)c2ccncc12,inhibition,[1],77.7% (active)
same,inhibition,[2],116%
same,inhibition,[3],103%
CC(=O)Oc1c(C(=O)c2nnc(C)o2)c(=O)n(Cc2ccccc2)c2ccccc12,inhibition,[1],59% (active)
same,inhibition,[2],112%
same,inhibition,[3],101%
COc1ccc(NC(=S)SC)cc1OC,inhibition,[1],39.3% (inactive)
O=C1OC(Oc2ccc(Br)cc2)(c2ccccc2)c2ccccc21 (stereo unspecified),inhibition,[1],4.99% (inactive)
CN(C)C(=O)c1cccc(-c2cnc3sc(NCc4ccc5c(c4)OCO5)nn23)c1,inhibition,[1],97.2% (active)
same,inhibition,[2],116%
same,inhibition,[3],106%
COc1ccc(NC(=O)c2sc3nc(C)nc(N4CCN(c5ccccn5)CC4)c3c2C)c(OC)c1,inhibition,[1],38.6% (inactive)
COc1cncc(-c2cnc3sc(NCCc4ccccn4)nn23)c1,inhibition,[1],76.6% (active)
same,inhibition,[2],102%
same,inhibition,[3],109%
Cc1ccc(Cc2c(-c3ccco3)nc3ccc(Cl)cn23)cc1,inhibition,[1],-82.3% (inactive)
COc1ccc(CNc2ncnc3ccccc23)cc1,inhibition,[1],47.6% (active)
same,inhibition,[2],112%
same,inhibition,[3],87%
CCc1ccc(N(CC)c2ncnc3nc[nH]c23)cc1,inhibition,[1],62.6% (active)
same,inhibition,[2],101%
same,inhibition,[3],99.3%
CN(C)c1ccnc2sc3c(=O)n(Cc4ccccc4)cnc3c12,inhibition,[1],91.5% (active)
same,inhibition,[2],106%
same,inhibition,[3],97.7%
CCOC(=O)c1c(-c2ccccc2)oc2cc(Br)c(O)c(C=O)c12,inhibition,[1],90.8% (active)
same,inhibition,[2],90.8%
same,inhibition,[3],84.3%
COc1cc(OC)cc(C(=O)N[C@H](C(=O)Nc2nc3ccccc3[nH]2)C(C)C)c1,inhibition,[1],85.8% (active)
same,inhibition,[2],84.2%
same,inhibition,[3],80.2%
COc1cccc2sc(N(CCCN(C)C)C(=O)CCS(=O)(=O)c3ccccc3)nc12,inhibition,[1],102% (active)
same,inhibition,[2],88.9%
same,inhibition,[3],86.9%
